Data set [1] is described as follows: Antiproliferative activity against human WI38 cells at 10 uM after 48 hrs relative to control. Format: cell-based. The settings on record: wi-38, 48 h. In short, it runs like this: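 WI-38 embryonic lung fibroblasts grown in DMEM with 10% FBS and passaged with trypsin. Plated in 96-well format and exposed to a single 10 µM concentration, with DMSO vehicle. CellTiter-Glo luminescence read 48 h after treatment, four replicates. Values given as percent of control ± SD.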

Data set [2] deals with RAW264.7. The experiment in a line: Antiproliferative activity against mouse RAW264.7 cells at 10 uM after 48 hrs relative to control. Format: functional. In short, it runs like this:
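RAW264.7 cells grown in RPMI with 10% FBS and passaged by scraping. Seeded in 96-well plates, treated at 10 µM 24 h after seeding, four replicates. CellTiter-Glo ATP luminescence read 48 h after treatment; results given as percent of vehicle-treated control with SD.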

Data set [3] relates to HeLa. Briefly: Antiproliferative activity against human HeLa cells at 10 uM after 48 hrs relative to control. Format: functional, cell-based. In short, it runs like this:
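HeLa cells grown in DMEM with 10% FBS, seeded in 96-well plates and treated 24 h after seeding. CellTiter-Glo assay run 48 h post-treatment, four replicates per concentration. Results given as mean ± SEM relative to DMSO vehicle.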

In data set [4] the test system is RBL-2H3. Briefly: Antiproliferative activity against rat RBL2H3 cells at 0.1 uM treated 1 hr before LPS-challenge assessed after 24 hrs relative to control. The data set is classed as functional. In short, it runs like this:
(§1)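 RBL-2H3 mast cells, 500 cells/well in 96-well plates, grown 24 h, medium changed and cells held 4 h. Agent added 1 h before LPS (10 ng/ml), then 24 h further incubation. Cell number by CellTiter-Glo luminescence, n = 3; values given as raw response and as percent of DMSO control.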

Data set [5] concerns RBL-2H3. The experiment in a line: Antiproliferative activity against rat RBL2H3 cells at 10 uM treated 1 hr before LPS-challenge assessed after 24 hrs relative to control. The data set is classed as functional. In short, it runs like this: as §1
In data set [6] the test system is RBL-2H3. Briefly: Antiproliferative activity against rat RBL2H3 cells at 1 uM treated 1 hr before LPS-challenge assessed after 24 hrs relative to control. Format: functional. In short, it runs like this: as §1
Data set [7] is described as follows: Antiproliferative activity against human HTB125 cells at 0.1 to 1.0 uM after 48 hrs by luciferase assay relative to control. The settings on record: htb125, 48 h. The data set is classed as cell-based. In short, it runs like this:
(§2)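 Matched breast lines from the same donor: HTB-125 (normal) and HTB-126 (tumor), seeded in 96-well plates and treated 24 h after seeding, DMSO vehicle. CellTiter-Glo ATP luminescence read 48 h after treatment. Four replicates per point over a dose series; values expressed as percent of vehicle-treated wells.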

Data set [8] concerns HTB126. The experiment in a line: Antiproliferative activity against human HTB126 cells at 0.1 to 1.0 uM after 48 hrs by luciferase assay relative to control. The data set is classed as functional, cell-based. A digest of the protocol: as §2
Data set [9] concerns HTB126. Briefly: Antiproliferative activity against human HTB126 cells assessed as […] at 10 uM after 48 hrs by luciferase assay. The data set is classed as functional, cell-based. A digest of the protocol:
(§3)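 HTB-126 human breast tumour cells, 2000 cells/well in 24-well plates, grown 24 h, then given vehicle or agent at 10 µM final (diluted from a DMSO stock), N = 6. Parallel plates assayed at successive times after treatment by CellTiter-Glo luciferase ATP luminescence, read 15 min after adding an equal volume of reagent; raw units reported.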

Data set [10] relates to HTB126. The experiment in a line: Antiproliferative activity against human HTB126 cells assessed as fluorescence units at 10 uM after 48 hrs by luciferase assay in presence of rimonabant. The data set is classed as functional, cell-based. A digest of the protocol: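 HTB-126 tumor breast cells in 96-well plates. Rimonabant (10 µM) added 30 min before the test agent (10 µM). CellTiter-Glo luminescence read 48 h later, four replicates. Values reported as raw fluorescence units rather than percent, because there are two control treatments.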

The subject of data set [11] is HTB126. Briefly: (§4) Antiproliferative activity against human HTB126 cells at 10 uM after 48 hrs by luciferase assay relative to control. Format: functional. A digest of the protocol:
(§5)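 HTB-126 cells, with matched normal HTB-125 from the same donor, in DMEM with 10% FBS. Cells seeded in 96-well plates and treated 24 h after seeding across a dose range, four replicates per point. CellTiter-Glo ATP luminescence read 48 h after treatment; values given as percent of vehicle (DMSO) wells.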

The subject of data set [12] is HTB126. The experiment in a line: Antiproliferative activity against human HTB126 cells assessed as […] at 10 uM after 72 hrs by luciferase assay. Format: functional, cell-based. In short, it runs like this:
as §3

For data set [13], the system named is HTB126. The experiment in a line: Antiproliferative activity against human HTB126 cells assessed as […] at 10 uM after 24 hrs by luciferase assay. Format: functional, cell-based. In short, it runs like this: as §3
Data set [14] concerns HTB126. Briefly: Antiproliferative activity against human HTB126 cells assessed as […] at 10 uM after 96 hrs by luciferase assay. Format: functional, cell-based. In short, it runs like this:
as §3

Data set [15] is described as follows: as §4. Format: functional. The settings on record: HTB126, 48 h. In short, it runs like this:
as §5

Data set [16] is described as follows: Antiproliferative activity against human HTB125 cells at 10 uM after 48 hrs by luciferase assay relative to control. Format: cell-based. The settings on record: htb125, 48 h. A digest of the protocol: as §2

Activity calls are given as the source filed them. No cut-off for these calls is given here.

As for `CCCCC/C=C\C/C=C\C/C=C\CCCCCCC(=O)NCCO`, the Activity in data set [1] was found to be 54%; in data set [2], 70%.
As for `CCCCC/C=C\C/C=C\C/C=C\CCCCCCC(=O)NCCc1ccc(O)c(O)c1`, the outcome in data set [3] was Active. Further, the values for the Activity in data set [1] and in data set [2] were 25.5% and 5.72%, respectively.
For the molecule `CCCCC/C=C\C/C=C\C/C=C\C/C=C\CCCC(=O)N[C@@H](C)C(=O)O`, the results for the Activity in [4], in data set [5] and in data set [6] were 120%, 50% and 160%, respectively.
With `CCCCC/C=C\C/C=C\C/C=C\C/C=C\CCCCCC(=O)NCCO`, the Activity in [1] was found to be 24%; in [2], 65%.
Turning to `CCCCCCCCCCCCCCCC(=O)N[C@@H](C)C(=O)O`, the results for the Activity in [4], in [5] and in [6] were 110%, 10% and 90%, respectively.
`CCCCC/C=C\C/C=C\C/C=C\CCCCC(=O)NCCO`: the Activity in [1] stood at 54%; in data set [2], 87%.
In the case of `CCCCC/C=C\C/C=C\C/C=C\CCCCC(=O)NCCc1ccc(O)c(O)c1`, the result in data set [3] was Active. The figures for the Activity in [1] and in data set [2] were 38.3% and 6.1%, respectively.
For the molecule `CCCCC/C=C\C/C=C\C/C=C\CCCCC(N)=O`, the Activity in [1] is on record as 33%; in data set [2] it was 94%.
For `CCCCC/C=C\C/C=C\C/C=C\CCCCCCC(N)=O`, in that order: 58% and 82%.
As to `CCCCC/C=C\C/C=C\C/C=C\C/C=C\CCCCCC(=O)NCCc1ccc(O)c(O)c1`, the outcome in data set [3] was Active. For the same molecule, the values for the Activity in data set [1] and in data set [2] were 25.7% and 4.32%, respectively.
With `CCCCCCCCCCCCCCCC(=O)N[C@@H](Cc1ccc(O)cc1)C(=O)O`, the Activity result in data set [7] is recorded as “Non-toxic”. The result in data set [8] and in [10] was inactive. The outcome in data set [9], in [11], in data set [12] and in data set [13] was Active.
Consider `CCCCC/C=C\C/C=C\C/C=C\C/C=C\CCCCCC(N)=O`, for which the Activity in data set [1] came out at 61%; in data set [2] it was 91%.
On to `CCCCCCC(C)(C)c1cc(O)c2c(c1)OC(C)(C)[C@@H]1CC=C(C(=O)O)C[C@@H]21`, for which the outcome in data set [3], in [9], in data set [14], in data set [12] and in data set [13] was Active.
As for `CCCCC/C=C\C/C=C\C/C=C\C/C=C\CCCC(=O)NCCO` [ANANDAMIDE], the Activity in data set [1] turned out to be 74%; in data set [2], 110%.
For the molecule `CCCCC/C=C\C/C=C\C/C=C\C/C=C\CCCC(N)=O` [ARACHIDONAMIDE], the Activity in data set [1] amounted to 58%; in [2], 91%.
On to `CCCCC/C=C\C/C=C\C/C=C\C/C=C\CCCC(=O)NCCc1ccc(O)c(O)c1` [ARACHIDONOYL DOPAMINE], for which the Activity in data set [4] is 110%; in data set [5] it was 14%; in data set [1], 22.1%; in [6], 70%; in [2] it was 2.33%.
Take `CCCCC/C=C\C/C=C\C/C=C\C/C=C\CCCC(=O)NCCCC(=O)O` [ARACHIDONOYL GABA]: the Activity in [4] came to 100%; in data set [5] it was 15%; in data set [6] it was 120%.
Turning to `CCCCC/C=C\C/C=C\C/C=C\C/C=C\CCCC(=O)NCC(=O)O` [ARACHIDONOYL GLYCINE], the Activity in data set [4] came out at 130%; in [5], 21%; in data set [6], 130%.
In the case of `COc1ccc2c(c1)c(CC(=O)O)c(C)n2C(=O)c1ccc(Cl)cc1` [INDOMETHACIN], the Activity in [1] is on record as 144%; in data set [2], 177%.
Take `CC/C=C\C/C=C\C/C=C\CCCCCCCC(N)=O` [LINOLENAMIDE]: the Activity in data set [1] is listed as 85%; in [2], 126%.
In the case of `CCCCC/C=C\C/C=C\CCCCCCCC(=O)NCCO` [LINOLEOYLETHANOLAMIDE], the values for the Activity in data set [1] and in data set [2] were 63% and 100%, respectively.
Regarding `CCCCCCCC/C=C\CCCCCCCC(N)=O` [OLEAMIDE], the Activity in data set [1] was determined as 94%; in data set [2], 134%.
With `CCCCCCCC/C=C\CCCCCCCC(=O)NCCc1ccc(O)c(O)c1` [OLEOYL DOPAMINE], the result in [3] was Active. The Activity in data set [1] is recorded as 24%; in [2], 7.02%.
In the case of `CCCCCCCC/C=C\CCCCCCCC(=O)NCCO` [OLEOYLETHANOLAMIDE], the Activity in data set [1] amounted to 140%; in data set [2] it was 117%.
The corresponding values for `CCCCCCCCCCCCCCCC(=O)NCCO` [PALMIDROL] are 130% and 66%.
As to `CCCCCCCCCCCCCCCC(N)=O` [PALMITAMIDE], the Activity in [1] turned out to be 118%; in data set [2], 100%.
Consider `CCCCCCCCCCCCCCCC(=O)NCCc1ccc(O)c(O)c1` [PALMITOYL DOPAMINE], for which the Activity in data set [4] was 130%; in data set [5], 15%; in data set [1] it was 41.6%; in data set [6] it was 50%; in [2], 11.1%; in data set [16] it was “Not Active”. For the same molecule, at 10 µM the inhibition in data set [15] was 80%.
Consider `CCCCCCCCCCCCCCCC(=O)NCCCC(=O)O` [PALMITOYL GABA], for which the Activity in [4] turned out to be 120%; in data set [5], 100%; in [6], 100%.
Consider `CCCCCCCCCCCCCCCC(=O)NCC(=O)O` [PALMITOYL GLYCINE], for which the values for the Activity in [4], in data set [5] and in data set [6] were 130%, 110% and 110%, respectively. Further, the result in [3] was Active.

For the origin of these results see ChEMBL document CHEMBL1142551, “Acylamido analogs of endocannabinoids selectively inhibit cancer cell proliferation” (Bioorg Med Chem, 2008).
